In series [1] the target is T1, Adenosine receptor A3 (Homo sapiens, UniProt P0DMS8).
T1 sequence (P0DMS8 whole entry): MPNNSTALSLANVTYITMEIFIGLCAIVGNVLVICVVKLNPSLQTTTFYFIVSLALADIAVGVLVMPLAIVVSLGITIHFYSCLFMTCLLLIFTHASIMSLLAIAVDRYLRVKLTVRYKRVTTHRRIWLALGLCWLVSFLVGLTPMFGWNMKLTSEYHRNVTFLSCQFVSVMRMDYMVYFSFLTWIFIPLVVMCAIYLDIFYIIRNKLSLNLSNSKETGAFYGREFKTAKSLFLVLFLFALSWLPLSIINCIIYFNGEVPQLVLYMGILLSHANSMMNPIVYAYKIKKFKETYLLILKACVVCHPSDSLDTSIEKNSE
In words: Displacement of [3H]HEMADO from human recombinant adenosine A3 receptor expressed in CHO cells. The class given is cell-based. The method, boiled down: (§1)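 Competition binding on membranes from CHO cells stably transfected with individual human adenosine receptor subtypes; radioligands 1 nM [3H]CCPA (A1), 30 nM [3H]NECA (A2A), 1 nM [3H]HEMADO (A3); Ki from nonlinear curve fitting; selectivity as Ki ratio.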
(In general: In a radioligand displacement assay an active substance lowers the binding of a labelled ligand.)

The target of series [2] is T2, Adenosine receptor A2b (Homo sapiens, UniProt P29275).
T2 sequence (P29275 whole entry): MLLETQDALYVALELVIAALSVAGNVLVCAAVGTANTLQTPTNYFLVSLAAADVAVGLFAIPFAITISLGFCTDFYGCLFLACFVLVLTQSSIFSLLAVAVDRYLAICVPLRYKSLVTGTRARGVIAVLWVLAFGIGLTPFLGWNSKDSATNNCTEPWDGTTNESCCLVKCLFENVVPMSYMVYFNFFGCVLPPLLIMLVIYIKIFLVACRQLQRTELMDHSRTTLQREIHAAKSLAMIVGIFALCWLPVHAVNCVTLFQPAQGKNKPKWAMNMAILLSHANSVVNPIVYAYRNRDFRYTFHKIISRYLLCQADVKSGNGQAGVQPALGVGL
The experiment in a line: Agonist activity at human adenosine A2B receptor expressed in CHO cells assessed as inhibition of NECA-stimulated adenylyl cyclase activity. The class given is functional, cell-based. Put shortly: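 Membranes from CHO cells stably expressing human A2B receptor; inhibition of NECA-stimulated adenylyl cyclase activity measured, IC50 converted to Ki; curves fitted by nonlinear regression.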

Series [3] addresses T3, Adenosine receptor A1 (Homo sapiens, UniProt P30542).
T3 sequence (P30542 whole entry): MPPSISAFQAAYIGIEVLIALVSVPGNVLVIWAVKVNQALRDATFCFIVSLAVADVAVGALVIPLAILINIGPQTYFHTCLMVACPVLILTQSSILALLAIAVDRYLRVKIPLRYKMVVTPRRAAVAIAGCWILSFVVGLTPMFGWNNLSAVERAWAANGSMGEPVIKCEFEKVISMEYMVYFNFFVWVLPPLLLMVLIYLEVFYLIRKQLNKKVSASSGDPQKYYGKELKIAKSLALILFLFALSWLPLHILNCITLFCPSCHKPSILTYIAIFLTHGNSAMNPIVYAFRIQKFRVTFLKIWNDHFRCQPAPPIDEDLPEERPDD
In words: Displacement of [3H]CCPA from human recombinant adenosine A1 receptor expressed in CHO cells. The class given is cell-based.

Series [4] addresses Adenosine receptors; A1 & A3 (Homo sapiens) (UniProt P30542+P0DMS8). The experiment in a line: Selectivity of Ki for human recombinant adenosine A3 receptor to Ki for human recombinant adenosine A1 receptor. The method, boiled down:
as §1

For series [5], the target named is Adenosine receptor A2a (Homo sapiens, UniProt P29274). The experiment in a line: Displacement of [3H]NECA from human recombinant adenosine A2A receptor expressed in CHO cells. The class given is cell-based. The method, boiled down: as §1
Series [6] is filed under the species Homo sapiens. In words: Selectivity of Ki for human recombinant adenosine A2A receptor to Ki for human recombinant adenosine A1 receptor. The method, boiled down: as §1
In series [7] the target is T4, Adenosine receptor A1 (Homo sapiens) (UniProt P30542).
T4 sequence (whole entry): T3 sequence (P30542 whole entry)
In words: Agonist activity human recombinant adenosine A1 receptor expressed in CHO cells assessed as inhibition of forskolin-stimulated adenylyl cyclase activity. The class given is functional, cell-based. The method, boiled down:
(§2)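 CHO cells stably transfected with human receptor (A1 or A3); cyclase activity stimulated by 10 µM forskolin taken as 100%; percentage activity remaining after agonist-mediated inhibition reported; means ± SEM of three independent experiments.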

Series [8] addresses T5, Adenosine receptor A3 (Homo sapiens) (UniProt P0DMS8).
T5 sequence (whole entry): T1 sequence (P0DMS8 whole entry)
In words: Antagonist activity at human recombinant adenosine A3 receptor expressed in CHO cells assessed as inhibition of forskolin-stimulated adenylyl cyclase activity. The class given is functional, cell-based.

In series [9] the target is T5, Adenosine receptor A3 (Homo sapiens). In words: Agonist activity human recombinant adenosine A3 receptor expressed in CHO cells assessed as inhibition of forskolin-stimulated adenylyl cyclase activity. The class given is functional, cell-based. The method, boiled down:
as §2

Series [10] can be described thus: Lipophilicity log P of the compound. The class given is physicochemical. Particulars: octanol/water.
Series [11] has as its system Mus musculus. In words: Analgesic activity in ip dosed mouse assessed as reduction of formalin-induced late nociceptive behavior administered 10 mins before formalin challenge measured every 5 mins for 60 mins. The class given is functional, organism-based. The method, boiled down:
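Mice, n = 8-10 per group, randomly assigned; drug or vehicle (0.9% NaCl) given i.p. 10 min before 1.25% formalin in saline (30 µL) into dorsal hind paw; DPCPX 3 mg/kg i.p. co-administered where stated. Lifting, licking, shaking, flinching timed every 5 min for 60 min; early phase 0-7 min, late 15-60 min; mean ± SEM.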

Structures are written as SMILES. Active and inactive are the calls of the source. The calls are words filed in the database; no cut-off is given here.

Usually Ki stands for a dissociation constant, usually derived from enzyme kinetics or from competition with a known ligand. The term logP denotes the decadic logarithm of the partition coefficient of the neutral form, usually between octanol and water. Low readings indicate a more hydrophilic compound, high ones a more lipophilic compound.

Chain of Adenosine receptor A2a (P29274 whole entry): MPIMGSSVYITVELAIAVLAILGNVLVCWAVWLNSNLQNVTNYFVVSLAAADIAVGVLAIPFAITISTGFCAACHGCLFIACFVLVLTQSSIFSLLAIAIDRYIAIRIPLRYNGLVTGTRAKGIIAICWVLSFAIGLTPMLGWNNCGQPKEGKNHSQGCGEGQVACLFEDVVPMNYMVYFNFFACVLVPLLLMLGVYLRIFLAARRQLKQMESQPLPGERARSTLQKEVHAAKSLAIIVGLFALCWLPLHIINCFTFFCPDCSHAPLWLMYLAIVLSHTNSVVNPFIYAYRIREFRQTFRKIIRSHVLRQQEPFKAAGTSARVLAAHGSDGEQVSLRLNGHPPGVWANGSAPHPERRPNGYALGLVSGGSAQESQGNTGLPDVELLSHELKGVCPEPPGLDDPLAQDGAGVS

`C[C@@]1(O)[C@H](O)[C@@H](CSc2ccccc2F)O[C@H]1n1cnc2c(NC3CC4CCC3C4)ncnc21` (mixture of isomers): the Ki in series [1] was 3480 nM; in series [2], more than 10 µM; in series [3], 1060 nM; in series [5], more than 100 µM. For the same compound, the Ratio Ki in [4] is 3; in series [6] it was more than 94.

As for `C[C@@]1(O)[C@H](O)[C@@H](CCl)O[C@H]1n1cnc2c(NC3CCCC3)ncnc21`, the Ki in series [1] was 6740 nM; in series [2] it was more than 10 µM; in series [3], 28.4 nM; in series [5] it was more than 100 µM. Besides, the Ratio Ki in [4] was 237; in series [6], more than 3520.

For `O[C@@H]1[C@H](O)[C@@H](CCl)O[C@H]1n1cnc2c(NC3CCCC3)nc(Cl)nc21`, the Ki came out at 417 nM in [1], 4.83 µM in [2], 1.56 nM in [3] and 2.16 µM in series [5]. Also, the result in series [7] was Active. In addition, the Ratio Ki in series [4] is 267; in series [6], 1380.

Take `C[C@@]1(O)[C@H](O)[C@@H](CSc2ccccc2F)O[C@H]1n1cnc2c(NC3CCCC3)nc(Cl)nc21`: the Ki in series [1] is 1150 nM; in [2], more than 10 µM; in [3], 2150 nM; in series [5], more than 100 µM. In addition, the Ratio Ki is 0.5 in [4] and more than 47 in series [6].

Consider `C[C@@]1(O)[C@H](O)[C@@H](CSc2ccccc2F)O[C@H]1n1cnc2c(NC3CC4CCC3C4)nc(Cl)nc21` (mixture of isomers), for which the Ki in series [1] is 4350 nM; in [2] it was more than 10 µM; in series [3] it was 2970 nM; in series [5] it was more than 100 µM. Also, the Ratio Ki was 1.5 in series [4] and more than 34 in [6].

With `O[C@@H]1[C@H](O)[C@@H](CCl)O[C@H]1n1cnc2c(NC3CCCC3)ncnc21`, the Ki was determined as 376 nM in series [1], 3.21 µM in [2], 0.59 nM in [3] and 0.837 µM in series [5]. The result in series [7] and in series [8] was Active. Also, the Ratio Ki in series [4] is 637; in series [6], 1470.

Consider `OC[C@H]1O[C@@H](n2cnc3c(NC4CC5CCC4C5)nc(Cl)nc32)[C@H](O)[C@@H]1O` (mixture of isomers), for which the Ki was 129 nM in [1], more than 10 µM in series [2], 0.71 nM in series [3] and 0.797 µM in series [5]. Also, in series [7], the outcome was Active. Besides, the Ratio Ki in series [4] amounted to 182; in [6] it was 1120.

In the case of `C[C@@]1(O)[C@H](O)[C@@H](CO)O[C@H]1n1cnc2c(NC3CC4CCC3C4)nc(Cl)nc21` (mixture of isomers), the inhibition constant (Ki) in series [1] was 4490 nM; in [2], more than 10 µM; in [3] it was 6.96 nM; in series [5], 11.8 µM. The Ratio Ki in [4] turned out to be 645; in [6], 1700.

Take `OC[C@H]1O[C@@H](n2cnc3c(NC4CCCC4)ncnc32)[C@H](O)[C@@H]1O`: in series [9], the outcome was Active.

Regarding `C[C@@]1(O)[C@H](O)[C@@H](CCl)O[C@H]1n1cnc2c(NC3CCCC3)nc(Cl)nc21`, the Ki in [1] was 3030 nM; in series [2] it was more than 10 µM; in [3], 12.8 nM; in [5], 16.2 µM. In addition, the Ratio Ki in series [4] was determined as 237; in [6], 1770.

As to `C[C@@]1(O)[C@H](O)[C@@H](CCl)O[C@H]1n1cnc2c(NC3CC4CCC3C4)ncnc21` (mixture of isomers), the Ki in series [1] is 11600 nM; in series [2], more than 10 µM; in series [3], 9.13 nM; in series [5] it was 24 µM. For the same compound, the Ratio Ki came to 1270 in series [4] and 2630 in series [6].

For the compound `C[C@@]1(O)[C@H](O)[C@@H](CO)O[C@H]1n1cnc2c(NC3CC4CCC3C4)ncnc21` (mixture of isomers), the Ki in series [1] was 2520 nM; in [2] it was more than 10 µM; in [3], 4.09 nM; in [5], 8.78 µM. In [7], the result was Active. The Ratio Ki in series [4] is 616; in [6], 2150.

In the case of `C[C@@]1(O)[C@H](O)[C@@H](CCl)O[C@H]1n1cnc2c(NC3CC4CCC3C4)nc(Cl)nc21` (mixture of isomers), the Ki in series [1] is 5900 nM; in [2], more than 10 µM; in [3], 9.16 nM; in [5], 31.6 µM. For the same compound, the figures for the Ratio Ki in series [4] and in series [6] were 644 and 3450, respectively.

`O[C@@H]1[C@H](O)[C@@H](CSc2ccccc2F)O[C@H]1n1cnc2c(NC3CCCC3)nc(Cl)nc21`: the Ki was 479 nM in series [1], more than 10 µM in series [2], 258 nM in [3] and 2.19 µM in series [5]. Moreover, the results for the Ratio Ki in series [4] and in series [6] were 2 and 8, respectively.

Turning to `C[C@@]1(O)[C@H](O)[C@@H](CSc2ccccc2F)O[C@H]1n1cnc2c(NC3CCCC3)ncnc21`, the Ki was 1440 nM in [1], more than 10 µM in [2], 1680 nM in series [3] and more than 100 µM in series [5]. Also, the Ratio Ki in series [4] is 0.9; in series [6] it was more than 60.

With `O[C@@H]1[C@H](O)[C@@H](CSc2ccccc2F)O[C@H]1n1cnc2c(NC3CCOC3)ncnc21` (stereo not given in full), the inhibitory constant (Ki) was 746 nM in series [1], more than 10 µM in [2], 250 nM in [3] and 18.9 µM in series [5]. Moreover, the Ratio Ki in series [4] turned out to be 3; in series [6] it was 76.

Regarding `O[C@@H]1[C@H](O)[C@@H](CCl)O[C@H]1n1cnc2c(NC3CC4CCC3C4)nc(Cl)nc21` (mixture of isomers), the Ki is 1410 nM in series [1], more than 10 µM in [2], 1.61 nM in series [3] and 2.05 µM in [5]. Besides, in series [7], the result was Active. Moreover, the Ratio Ki came out at 875 in [4] and 1270 in series [6].

Consider `O[C@@H]1[C@H](O)[C@@H](CCl)O[C@H]1n1cnc2c(NC3CC4CCC3C4)ncnc21` (mixture of isomers), for which the Ki in [1] was found to be 1290 nM; in series [2] it was 2.74 µM; in [5], 1.34 µM. For the same compound, the logP in series [10] was determined as 1.04. The result in [7] and in series [8] was Active. The Activity result in series [11] was “Dose-dependent effect”.

On to `O[C@@H]1[C@H](O)[C@@H](CSc2ccccc2F)O[C@H]1n1cnc2c(NC3CCCC3)ncnc21`, for which the Ki was 296 nM in series [1], more than 10 µM in series [2], 64.7 nM in series [3] and 5.17 µM in [5]. For the same compound, the Ratio Ki in series [4] worked out at 5; in [6] it was 80.

`OC[C@H]1O[C@@H](n2cnc3c(NC4CC5CCC4C5)ncnc32)[C@H](O)[C@@H]1O` (mixture of isomers): the Ki in series [1] was found to be 101 nM; in series [2] it was 4.93 µM; in series [3] it was 0.54 nM; in [5] it was 1.27 µM. This compound also gave a logP in [10] of -0.14. The result in [7] and in series [9] was Active. Further, the Ratio Ki is 187 in [4] and 2350 in [6].

The record behind these values is ChEMBL document CHEMBL1153422, “N6-Cycloalkyl- and N6-bicycloalkyl-C5'(C2')-modified adenosine derivatives as high-affinity and selective agonists at the human A1 adenosine receptor with antinociceptive effects in mice” (J Med Chem, 2009).
